Tests used:
[1] = Cytotoxicity against mouse NIH/3T3 cells assessed as inhibition of cell growth incubated for 72 hrs by MTT assay; type: toxicity, cell-based, NIH3T3
Procedure, shortened: (§1)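 Cells kept in Eagle's MEM with 10% FBS, 1% non-essential amino acids and 1% antibiotic-antimycotic at 37 °C, 5% CO2. Seeded at 5000 cells per well and incubated overnight before compound addition. Growth inhibition tested at 10 and 30 μM, IC50 from 1.0–30.0 μM (four concentrations). MTT added for 4 h, formazan dissolved in DMSO, absorbance read at 545 nm. Untreated control, two experiments of five wells.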

SiHa = assay: Antiproliferative activity against human SiHa cells assessed as inhibition of cell growth incubated for 72 hrs by MTT assay; type: functional, cell-based; procedure, shortened: as §1
HeLa = assay: Antiproliferative activity against human HeLa cells assessed as inhibition of cell growth incubated for 72 hrs by MTT assay; type: functional, cell-based; procedure, shortened: as §1
MCF7 = assay: Antiproliferative activity against human MCF7 cells assessed as inhibition of cell growth incubated for 72 hrs by MTT assay; type: functional, cell-based; conditions: MCF7, 72 h; procedure, shortened: as §1
A2780 = assay: Antiproliferative activity against human A2780 cells assessed as inhibition of cell growth incubated for 72 hrs by MTT assay; type: functional, cell-based; conditions: A2780, 72 h; procedure, shortened: as §1
MDA-MB-231 = assay: Antiproliferative activity against human MDA-MB-231 cells assessed as inhibition of cell growth incubated for 72 hrs by MTT assay; type: functional, cell-based; conditions: MDA-MB-231, 72 h; procedure, shortened: as §1

IC50 (HeLa) | IC50 (MCF7) | IC50 (A2780) | IC50 (MDA-MB-231) | Compound | IC50 at 72 h [1] | IC50 (SiHa)
5.1 µM | 3.66 µM | – | – | CCOC(=O)[C@H]1c2c(C)cccc2[C@H]2CC[C@@]3(CN[C@@H](C)c4ccc5ccccc5c4)C[C@]21C[C@H]3O | 4.62 µM | 4.36 µM
18.6 µM | 7.07 µM | 4.57 µM | 19.3 µM | CCOC(=O)[C@H]1c2c(C)cccc2[C@H]2CC[C@@]3(CO)C[C@]21C[C@@H]3N[C@H](C)c1cccc2ccccc12 | 14.5 µM | 22.7 µM
4.71 µM | 2.42 µM | 5.39 µM | 4.99 µM | CCOC(=O)[C@H]1c2c(C)cccc2[C@H]2CC[C@@]3(CNCc4cc(Br)ccc4O)C[C@]21C[C@H]3O | 13 µM | 20.6 µM
4.38 µM | – | 4.38 µM | 4.38 µM | CCOC(=O)[C@H]1c2c(C)cccc2[C@H]2CC[C@]3(O)C[C@@]21C[C@]3(O)CN[C@@H](C)c1cccc2ccccc12 | 4.38 µM | 4.38 µM
20.7 µM | 3.43 µM | – | 10.4 µM | CCOC(=O)[C@H]1c2c(C)cccc2[C@H]2CC[C@@]3(CO)C[C@]21C[C@@H]3N[C@@H](C)c1cccc2ccccc12 | 6.02 µM | 22.3 µM
18.8 µM | 4.4 µM | – | 7.71 µM | CCOC(=O)[C@H]1c2c(C)cccc2[C@H]2CC[C@@]3(CNCc4ccc(F)cc4)C[C@]21C[C@H]3O | 15.2 µM | 8.4 µM
5.06 µM | 3.85 µM | 5.08 µM | 6.48 µM | CCOC(=O)[C@H]1c2c(C)cccc2[C@H]2CC[C@@]3(CO)C[C@]21C[C@@H]3NCc1cc(Br)ccc1O | 19.7 µM | 21.9 µM
12.9 µM | 4.08 µM | 13.8 µM | 6.5 µM | CCOC(=O)[C@H]1c2c(C)cccc2[C@H]2CC[C@@]3(CNCc4ccc(OC)cc4)C[C@]21C[C@H]3O | 14.7 µM | 17.7 µM
4.01 µM | 3.14 µM | 4.57 µM | 4.71 µM | CCOC(=O)[C@H]1c2c(C)cccc2[C@H]2CC[C@@]3(CO)C[C@]21C[C@@H]3NCCc1c[nH]c2ccccc12 | 13 µM | 4.12 µM

From ChEMBL document CHEMBL5335840, “Stereoselective synthesis and antiproliferative activity of allo-gibberic acid-based 1,3-aminoalcohol regioisomers” (RSC Med Chem, 2024)
